Measured values: paper PMC4444071 (ACS infectious diseases, 2015)
Where two headings read alike, the source gives them in different places.

Assays:
DENV NS3h [1] = target: T1, DENV NS3h (Dengue virus type 2, UniProt Q91H74); type: biochemical; conditions: read-out: DENV ATPase IC50; DENV NS3h-catalyzed ATP hydrolysis; 100 μM ATP, poly(U) RNA, pH 7.5
DENV NS3h [2] = target: T1, DENV NS3h; type: biochemical; conditions: for IC50: read-out: DENV RNA-helicase IC50, DENV NS3h RNA unwinding, 100 nM DENV helicase
HCV NS3h [3] = target: T2, HCV NS3h (Hepatitis C virus genotype 1b, UniProt Q9WMX2); assay: HCV NS3h-catalyzed ATP hydrolysis assay; type: biochemical; conditions: read-out: HCV ATPase IC50
In short: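 HCV NS3h (4 nM) in 25 mM Tris pH 7.5, 1.25 mM MgCl2, 100 μM ATP, 15 μM poly(U) RNA (as nucleotide), 33 μg/mL BSA, 0.07% Tween 20, 0.3 mM DTT, 0.6% DMSO. Started with MgCl2; 30 min at 23 °C. Released phosphate read at 620 nm with Biomol Green. Scaled to 6.7 μM ATA (100%) and DMSO (0%). IC50 from variable-slope nonlinear fit.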

HCV NS3h [4] = target: T2, HCV NS3h; assay: HCV NS3h RNA unwinding assay; type: biochemical; conditions: read-out: HCV RNA-helicase IC50, values without asterisk
HCV NS3h [5] = target: T2, HCV NS3h; conditions: read-out: HCV DNA-helicase IC50; HCV NS3h DNA unwinding; ref Li et al.[36]; cited from earlier work
[6] = system: herpes simplex virus helicase; conditions: read-out: helicase-catalyzed ATP hydrolysis IC50, cited from earlier work
[7] = system: West Nile virus (Kunjin subtype); assay: West Nile virus; type: cell-based; conditions: 50 μM compound, BHK cells, 72 h
[8] = system: subgenomic DENV-2 replicon; assay: DENV subgenomic replicon assay

T1 sequence (Q91H74 1646-2093 limits assumed): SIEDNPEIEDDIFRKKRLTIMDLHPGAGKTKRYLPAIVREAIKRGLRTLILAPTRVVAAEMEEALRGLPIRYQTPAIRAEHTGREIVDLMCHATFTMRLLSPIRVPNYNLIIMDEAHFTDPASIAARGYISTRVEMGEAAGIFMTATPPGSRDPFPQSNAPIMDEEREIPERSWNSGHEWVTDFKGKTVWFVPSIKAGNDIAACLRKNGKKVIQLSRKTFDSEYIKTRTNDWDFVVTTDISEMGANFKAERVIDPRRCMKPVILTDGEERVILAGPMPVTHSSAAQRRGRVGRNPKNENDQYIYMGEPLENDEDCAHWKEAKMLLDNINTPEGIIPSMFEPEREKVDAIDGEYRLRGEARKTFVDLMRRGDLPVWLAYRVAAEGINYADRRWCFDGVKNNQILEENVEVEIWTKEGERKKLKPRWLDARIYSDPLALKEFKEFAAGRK
T2 sequence (Q9WMX2 1192-1657): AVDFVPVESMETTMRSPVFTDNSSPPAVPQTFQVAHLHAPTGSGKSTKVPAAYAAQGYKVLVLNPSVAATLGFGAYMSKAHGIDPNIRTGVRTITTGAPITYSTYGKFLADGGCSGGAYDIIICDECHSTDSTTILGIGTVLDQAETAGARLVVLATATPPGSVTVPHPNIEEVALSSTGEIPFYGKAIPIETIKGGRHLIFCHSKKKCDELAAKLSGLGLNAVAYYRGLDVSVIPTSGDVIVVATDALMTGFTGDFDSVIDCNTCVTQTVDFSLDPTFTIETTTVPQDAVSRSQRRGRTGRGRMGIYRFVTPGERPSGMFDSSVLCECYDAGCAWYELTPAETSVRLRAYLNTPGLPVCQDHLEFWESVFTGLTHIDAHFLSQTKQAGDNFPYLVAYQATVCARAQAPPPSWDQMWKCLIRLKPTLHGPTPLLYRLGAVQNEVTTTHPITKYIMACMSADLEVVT

| SMILES | IC50 (DENV NS3h [1]) [µM] | IC50 (DENV NS3h [2]) [µM] | IC50 (HCV NS3h [3]) [µM] | IC50 (HCV NS3h [4]) [µM] | IC50 (HCV NS3h [5]) [µM] | also measured |
| --- | --- | --- | --- | --- | --- | --- |
| Cc1ccc2nc(-c3ccc4nc(-c5ccc(NC(=O)c6cc(C(F)(F)F)ccc6F)cc5)sc4c3)sc2c1S(=O)(=O)O [compound 21] | 3.8 ± 0.2 | 5.4 ± 1.3 | 16 ± 2 | 7.5 ± 2 | 6.4 ± 2 |  |
| Cc1ccc2nc(-c3ccc4nc(-c5ccc(NC(=O)c6ccc(NC(=O)OCC7c8ccccc8-c8ccccc87)cc6)cc5)sc4c3)sc2c1S(=O)(=O)O [compound 12] | 1.3 ± 0.3 | 3.5 ± 1.7 | 39 ± 31 | 2.8 ± 1 | 5.4 ± 1 |  |
| Cc1ccc2nc(-c3ccc4nc(-c5ccc(NC(=O)c6c(F)cccc6C(F)(F)F)cc5)sc4c3)sc2c1S(=O)(=O)O [compound 17] |  |  | 93 ± 16 | 32.5 ± 7 | 17 ± 6 |  |
| COc1ccc(C(=O)Nc2ccc(-c3nc4ccc(-c5nc6ccc(C)c(S(=O)(=O)O)c6s5)cc4s3)cc2)cc1 [compound 4] | 3 ± 0.5 |  | 115 ± 14 |  | 10 ± 2.6 |  |
| Cc1ccc2nc(-c3ccc4nc(-c5ccc(NC(=O)c6cc(F)cc(C(F)(F)F)c6)cc5)sc4c3)sc2c1S(=O)(=O)O [compound 23] | 11 ± 5.7 |  | > 200 | 9.8 ± 3 | 28 ± 7 |  |
| Cc1ccc2nc(-c3ccc4nc(-c5ccc(NC(=O)c6ccc(N(C)C)cc6)cc5)sc4c3)sc2c1S(=O)(=O)O [compound 10] | 3.4 ± 0.3 |  | > 200 | 8.6 ± 2 | 11 ± 6.7 |  |
| Cc1ccc2nc(-c3ccc4nc(-c5ccc(NC(=O)c6ccc(F)cc6)cc5)sc4c3)sc2c1S(=O)(=O)O [compound 3] | 3 ± 0.4 | 6.6 ± 0.9 | 32 ± 7 |  | 5.2 ± 0.6 |  |
| Cc1nc(N(C)C(=O)Cc2ccc(-c3ccccn3)cc2)sc1S(N)(=O)=O [BAY 57-1293] |  |  |  |  |  | IC50 ([6]; purified HSV helicase): 0.03 µM |
| Cc1ccc2nc(-c3ccc4nc(-c5ccc(NC(=O)c6cc(F)ccc6C(F)(F)F)cc5)sc4c3)sc2c1S(=O)(=O)O [compound 22] | 7.2 ± 0.8 |  | 65 ± 10 |  | 19 ± 15 |  |
| COC(=O)c1ccc(C(=O)Nc2ccc(-c3nc4ccc(-c5nc6ccc(C)c(S(=O)(=O)O)c6s5)cc4s3)cc2)cc1.N [compound 5] | 0.4 ± 0.1 | 7.9 ± 2.5 | > 200 |  | 9.7 ± 4.6 | times more compound needed to inhibit RNA unwinding than ATP hydrolysis (DENV NS3h [2]; DENV NS3h, unwinding vs ATPase): About 20 times |
| Cc1cc(N2C(=O)C(O)=C(C(=O)c3ccc(C)o3)C2c2cc(Cl)cc(Cl)c2)no1 (stereo not drawn) [compound 25] |  |  |  |  |  | effect on West Nile virus plaque-forming units (in words) [7]: lowering plaque-forming units (pfu) to the greatest extent |
| Cc1ccc2nc(-c3ccc4nc(-c5ccc(NC(=O)c6ccc7nc(-c8ccc(N)cc8)sc7c6)cc5)sc4c3)sc2c1S(=O)(=O)O.N [compound 24] | 0.5 ± 0.1 | 1.5 ± 0.2 |  | 2 ± 0.7 |  | TI (CC50/replicon EC50) ([8]; BHK cell viability CC50 / replicon EC50): 17; inhibition of DENV replicon (in words) ([8]; concentration-response): reduced replication of a subgenomic DENV replicon in cells in a concentration-dependent manner; inhibition of replicon content in concentration-response assays ([8]; eight-point two-fold dilution series starting at 100 μM): more than 90%; EC50 ([8]; read-out: replicon EC50, BHK cell DENV replicon content, 72 h): 7.1 ± 3 µM |
| Cc1ccc2nc(-c3ccc4nc(-c5ccc(NC(=O)c6ccc(Cl)c(Cl)c6)cc5)sc4c3)sc2c1S(=O)(=O)O [compound 14] | 2.7 ± 0.2 | 3.6 ± 0.9 | 53 ± 3 |  | 3.7 ± 1 |  |
| Cc1ccc2nc(-c3ccc4nc(-c5ccc(NC(=O)c6cccc(C(F)(F)F)c6)cc5)sc4c3)sc2c1S(=O)(=O)O [compound 16] | 9.7 ± 3.1 |  | > 200 | 22.4 ± 8 | 20 ± 12 |  |
| Cc1ccc(C(=O)Nc2ccc(-c3nc4ccc(-c5nc6ccc(C)c(S(=O)(=O)O)c6s5)cc4s3)cc2)cc1 [compound 7] | 1.1 ± 0.2 | 4.3 ± 1.9 | 61 ± 1 | 3.9 ± 1 | 3.3 ± 0.3 |  |
| Cc1ccc2nc(-c3ccc4nc(-c5ccc(NC(=O)c6ccc(C(F)(F)F)cc6)cc5)sc4c3)sc2c1S(=O)(=O)O [compound 8] | 1.2 ± 0.2 | 5.2 ± 0.6 | 111 ± 60 | 2.8 ± 2 | 1.8 ± 0.4 |  |
| Cc1ccc2nc(-c3ccc4nc(-c5ccc(NC(=O)c6ccccc6C(F)(F)F)cc5)sc4c3)sc2c1S(=O)(=O)O [compound 15] | 5.4 ± 0.8 |  | 71 ± 23 | 22.8 ± 5 | 14 ± 1 |  |
| Cc1ccc2nc(-c3ccc4nc(-c5ccc(NC(=O)c6ccc(C(F)(F)F)c(F)c6)cc5)sc4c3)sc2c1S(=O)(=O)O [compound 19] | 3.5 ± 1.1 |  | 55 ± 42 | 5.4 ± 2 | 17 ± 7 |  |
| Cc1ccc2nc(-c3ccc4nc(-c5ccc(NC(=O)c6ccc(N)cc6)cc5)sc4c3)sc2c1S(=O)(=O)O [compound 2] | 2.8 ± 0.6 | 7.6 ± 1.6 | 58 ± 10 |  | 10 ± 2.4 |  |
| Cc1ccc2nc(-c3ccc4nc(-c5ccc(NC(=O)c6cccc(Cl)c6)cc5)sc4c3)sc2c1S(=O)(=O)O [compound 13] | 4 ± 0.8 | 5.1 ± 0.9 | 24 ± 5 | 5.9 ± 2 | 2.6 ± 1 |  |
| Cc1ccc2nc(-c3ccc4nc(-c5ccc(NC(=O)c6cccc(C(F)(F)F)c6F)cc5)sc4c3)sc2c1S(=O)(=O)O [compound 18] | 4.3 ± 0.3 |  | 42 ± 14 |  | 9.2 ± 3 |  |
| Cc1ccc2nc(-c3ccc4nc(-c5ccc(NC(=O)c6ccc(Br)cc6)cc5)sc4c3)sc2c1S(=O)(=O)O [compound 11] | 1.1 ± 0.1 | 5 ± 1.2 | 21 ± 6 |  | 5.2 ± 4 |  |
| Cc1ccc2nc(-c3ccc4nc(-c5ccc(NC(=O)c6ccc(C(C)(C)C)cc6)cc5)sc4c3)sc2c1S(=O)(=O)O [compound 9] | 4 ± 0.5 | 10 ± 3.4 | > 200 |  | 8.2 ± 1 |  |
| Cc1ccc2nc(-c3ccc4nc(-c5ccc(NC(=O)c6ccc(Cl)cc6)cc5)sc4c3)sc2c1S(=O)(=O)O [compound 6] | 1.4 ± 0.2 | 5.6 ± 1.2 | 53 ± 4 | 3.3 ± 1 | 3.4 ± 0.3 |  |
| Cc1cccc(C)c1N(CC(=O)Nc1ccc(-c2ncon2)cc1)C(=O)C1CCS(=O)(=O)CC1 [amenamevir] |  |  |  |  |  | IC50 ([6]; HSV helicase): 0.078 µM |
| Cc1ccc2nc(-c3ccc4nc(-c5ccc(NC(=O)c6ccccc6)cc5)sc4c3)sc2c1S(=O)(=O)O [compound 1] | 5.3 ± 1.2 |  | 69 ± 6 | 8.5 ± 2 | 11 ± 1.5 |  |
| Cc1ccc2nc(-c3ccc4nc(-c5ccc(NC(=O)c6cc(C(F)(F)F)cc(C(F)(F)F)c6)cc5)sc4c3)sc2c1S(=O)(=O)O.N [compound 20] | 63 ± 20 | 7.7 ± 1.8 | > 200 |  |  | times less compound needed to inhibit RNA unwinding than ATP hydrolysis (DENV NS3h [2]; DENV NS3h, unwinding vs ATPase): about 8 times |
